ChEMBL document CHEMBL1157638, “Fluorescent epigenetic small molecule induces expression of the tumor suppressor ras-association domain family 1A and inhibits human prostate xenograft” (J Med Chem, 2010)
The source made the active and inactive calls. No cut-off for these calls is given here.

Assays:
A549 [1] = assay: Growth inhibition of human A549 cells assessed as cell growth at 100 nM relative to untreated control; format: functional; settings: read-out: Activity
NCI-H460 = assay: Growth inhibition of human NCI-H460 cells assessed as cell growth at 10 uM relative to untreated control; format: functional; settings: read-out: Activity
MDA-MB-435 = assay: Growth inhibition of human MDA-MB-435 cells assessed as cell growth at 10 uM relative to untreated control; format: functional; settings: read-out: Activity
MOLT-4 = assay: Growth inhibition of human MOLT4 cells assessed as cell growth at 1 nM relative to untreated control; format: functional; settings: read-out: Activity
A549 [2] = assay: Growth inhibition of human A549 cells; format: functional
ACHN = assay: Growth inhibition of human ACHN cells assessed as cell growth at 10 nM relative to untreated control; format: functional; settings: read-out: Activity
SN12C [3] = assay: Growth inhibition of human SN12C cells assessed as cell growth at 1 nM relative to untreated control; format: functional; settings: read-out: Activity
NCI-H322M [4] = assay: Growth inhibition of human NCI-H322M cells assessed as cell growth at 1 nM relative to untreated control; format: functional; settings: read-out: Activity
CCRF-CEM [5] = assay: Growth inhibition of human CCRF-CEM cells assessed as cell growth at 1 nM relative to untreated control; format: functional; settings: read-out: Activity
RXF 393 = assay: Growth inhibition of human RXF393 cells; format: functional
SK-MEL-5 = assay: Growth inhibition of human SK-MEL-5 cells assessed as cell growth at 100 nM relative to untreated control; format: functional; settings: read-out: Activity
EKVX = assay: Growth inhibition of human EKVX cells assessed as cell growth at 10 uM relative to untreated control; format: functional; settings: read-out: Activity
Summary of the method: (§1)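 Run externally at the National Cancer Institute as a 59-cell-line panel screen, with concentrations up to 100 μM. Growth was scored relative to control, where negative growth or total cell kill was possible. Data are in the Supporting Information.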

CAKI-1 = assay: Growth inhibition of human Caki1 cells assessed as cell growth at 10 uM relative to untreated control; format: functional; settings: read-out: Activity; summary of the method: as §1
HT-29 = assay: Growth inhibition of human HT-29 cells assessed as cell growth at 1 uM relative to untreated control; format: functional; settings: read-out: Activity
NCI-H226 [6] = assay: Growth inhibition of human NCI-H226 cells assessed as cell growth at 1 nM relative to untreated control; format: functional; settings: read-out: Activity
NCI-H322M [7] = assay: Growth inhibition of human NCI-H322M cells assessed as cell growth at 1 uM relative to untreated control; format: functional; settings: read-out: Activity
MCF7 = assay: Growth inhibition of human MCF7 cells assessed as cell growth at 10 nM relative to untreated control; format: functional; settings: read-out: Activity
T47D = assay: Growth inhibition of human T47D cells; format: functional
HCT-15 = assay: Growth inhibition of human HCT15 cells assessed as cell growth at 10 nM relative to untreated control; format: functional; settings: read-out: Activity; summary of the method: as §1
[8] = molecular target: DNA (cytosine-5)-methyltransferase 1 (Homo sapiens) (UniProt P26358); assay: Inhibition of DNA methyltransferase activity in human PC3 cells at 2 uM after 3 days; format: cell-based; settings: PC-3
Summary of the method: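 PC-3 cells in complete growth medium treated 3 days with compound, then harvested. Nuclear extracts prepared by kit protocol, and DNMT activity measured with a commercial DNMT activity kit against untreated cells. Mean of three independent experiments ± SEM.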

SF-268 [9] = assay: Growth inhibition of human SF268 cells assessed as cell growth at 100 nM relative to untreated control; format: functional; settings: read-out: Activity
IGROV-1 = assay: Growth inhibition of human IGROV1 cells assessed as cell growth at 100 nM relative to untreated control; format: functional; settings: read-out: Activity
SF-295 = assay: Growth inhibition of human SF295 cells assessed as cell growth at 10 uM relative to untreated control; format: functional; settings: read-out: Activity
HOP-92 [10] = assay: Growth inhibition of human HOP92 cells assessed as cell growth at 10 uM relative to untreated control; format: functional; settings: read-out: Activity; summary of the method: as §1
HL-60(TB) = assay: Growth inhibition of human HL-60(TB) cells assessed as cell growth at 1 nM relative to untreated control; format: functional; settings: read-out: Activity
NCI-H226 [11] = assay: Growth inhibition of human NCI-H226 cells assessed as cell growth at 1 uM relative to untreated control; format: functional; settings: read-out: Activity
DU-145 = assay: Growth inhibition of human DU145 cells assessed as cell growth at 10 nM relative to untreated control; format: functional; settings: read-out: Activity; summary of the method: as §1
HOP-92 [12] = assay: Growth inhibition of human HOP92 cells assessed as cell growth at 1 nM relative to untreated control; format: functional; settings: read-out: Activity; summary of the method: as §1
CCRF-CEM [13] = assay: Growth inhibition of human CCRF-CEM cells; format: functional
SF-268 [14] = assay: Growth inhibition of human SF268 cells assessed as cell growth at 10 nM relative to untreated control; format: functional; settings: read-out: Activity
Malme-3M = assay: Growth inhibition of human MALME-3M cells assessed as cell growth at 1 nM relative to untreated control; format: functional; settings: read-out: Activity
LOX IMVI = assay: Growth inhibition of human LOXIMVI cells assessed as cell growth at 100 nM relative to untreated control; format: functional; settings: read-out: Activity
SN12C [15] = assay: Growth inhibition of human SN12C cells assessed as cell growth at 1 uM relative to untreated control; format: functional; settings: read-out: Activity
COLO 205 = assay: Growth inhibition of human COLO205 cells assessed as cell growth at 1 nM relative to untreated control; format: functional; settings: read-out: Activity
PC-3 [16] = assay: Decrease in DNA synthesis in human PC3 cells at 5 uM after 24 hrs by BrdU incorporation assay; format: functional, cell-based
Summary of the method: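 PC-3 cells were seeded at 2 × 10⁴ cells/well and exposed to 5 μM compound or DMSO for 24 h. BrdU incorporation was read by chemiluminescent cell proliferation ELISA on a luminometer. Background without anti-BrdU-peroxidase was subtracted and values were normalized to untreated control. Values are mean ± SEM.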

SF-539 = assay: Growth inhibition of human SF539 cells; format: functional; settings: read-out: LC50 (the source's name)
PC-3 [17] = assay: Growth inhibition of human PC3 cells after 24 hrs by trypan blue exclusion method; format: functional; settings: PC-3, 24 h
Summary of the method: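 PC-3 cells grown in phenol red-free IMEM with 10% FBS, 2 mM glutamine and penicillin/streptomycin at 37 °C, 5% CO2. Seeded in triplicate at 1.5 × 10⁴ cells/well. After 24 h, treated with DMSO vehicle or 1, 5, 15, 30 or 60 μM compound for 24 h. Cells trypsinized, stained with 0.4% trypan blue, and live and dead cells counted by hemocytometer. Mean ± SEM of three independent observations.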

A498 [18] = assay: Growth inhibition of human A498 cells assessed as cell growth at 100 nM relative to untreated control; format: functional; settings: read-out: Activity
U-251 = assay: Growth inhibition of human U251 cells assessed as cell growth at 1 nM relative to untreated control; format: functional; settings: read-out: Activity
UACC-62 = assay: Growth inhibition of human UACC62 cells assessed as cell growth at 100 nM relative to untreated control; format: functional; settings: read-out: Activity
A498 [19] = assay: Growth inhibition of human A498 cells; format: functional
OVCAR-4 = assay: Growth inhibition of human OVCAR4 cells assessed as cell growth at 1 nM relative to untreated control; format: functional; settings: read-out: Activity
[20] = read-out: LC50 (the source's name)

Chain of DNA (cytosine-5)-methyltransferase 1 (Homo sapiens) (P26358 whole entry): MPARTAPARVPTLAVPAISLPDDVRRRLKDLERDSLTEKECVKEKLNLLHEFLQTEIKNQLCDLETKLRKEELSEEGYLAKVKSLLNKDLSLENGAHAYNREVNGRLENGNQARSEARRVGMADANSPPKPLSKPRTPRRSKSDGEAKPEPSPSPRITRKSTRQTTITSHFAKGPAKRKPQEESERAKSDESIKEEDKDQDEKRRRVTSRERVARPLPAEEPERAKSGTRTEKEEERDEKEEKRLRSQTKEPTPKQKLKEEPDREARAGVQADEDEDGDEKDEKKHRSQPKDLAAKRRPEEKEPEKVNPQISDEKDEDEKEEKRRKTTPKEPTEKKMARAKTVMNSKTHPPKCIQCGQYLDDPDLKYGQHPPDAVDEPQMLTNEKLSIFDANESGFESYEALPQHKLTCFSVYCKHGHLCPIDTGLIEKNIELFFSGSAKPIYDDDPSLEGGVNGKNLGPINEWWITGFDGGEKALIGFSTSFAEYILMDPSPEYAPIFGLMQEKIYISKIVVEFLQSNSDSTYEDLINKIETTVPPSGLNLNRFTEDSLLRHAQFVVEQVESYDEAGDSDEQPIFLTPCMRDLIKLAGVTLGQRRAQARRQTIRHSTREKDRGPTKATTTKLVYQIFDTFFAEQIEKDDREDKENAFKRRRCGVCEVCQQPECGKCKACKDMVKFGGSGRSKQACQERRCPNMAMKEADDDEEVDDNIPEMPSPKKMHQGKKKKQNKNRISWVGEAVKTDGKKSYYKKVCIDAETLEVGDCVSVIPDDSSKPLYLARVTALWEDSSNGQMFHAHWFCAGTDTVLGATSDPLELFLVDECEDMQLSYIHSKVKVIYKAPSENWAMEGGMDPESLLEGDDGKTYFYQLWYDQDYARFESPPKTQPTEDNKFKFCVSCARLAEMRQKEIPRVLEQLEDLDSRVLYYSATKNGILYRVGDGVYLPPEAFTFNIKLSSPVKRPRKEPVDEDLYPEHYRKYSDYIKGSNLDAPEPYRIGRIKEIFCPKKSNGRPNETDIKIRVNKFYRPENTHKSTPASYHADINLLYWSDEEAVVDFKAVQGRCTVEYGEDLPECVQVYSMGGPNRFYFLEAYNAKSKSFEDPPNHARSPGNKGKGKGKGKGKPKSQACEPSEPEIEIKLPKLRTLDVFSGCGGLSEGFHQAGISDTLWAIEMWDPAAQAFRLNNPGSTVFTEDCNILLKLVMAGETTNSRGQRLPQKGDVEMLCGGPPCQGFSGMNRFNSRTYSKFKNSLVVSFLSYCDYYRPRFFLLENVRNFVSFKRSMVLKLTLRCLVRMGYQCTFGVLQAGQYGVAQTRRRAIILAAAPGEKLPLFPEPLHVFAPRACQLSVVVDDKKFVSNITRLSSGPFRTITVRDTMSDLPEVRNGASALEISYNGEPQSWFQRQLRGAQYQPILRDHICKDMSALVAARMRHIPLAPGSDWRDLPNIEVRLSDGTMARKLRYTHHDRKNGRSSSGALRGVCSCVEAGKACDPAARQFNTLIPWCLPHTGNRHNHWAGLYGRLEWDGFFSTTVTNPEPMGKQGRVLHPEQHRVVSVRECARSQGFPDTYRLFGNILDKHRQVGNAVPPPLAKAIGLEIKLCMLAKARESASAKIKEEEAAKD

In the case of `COc1ccc2c(c1)[nH]c1c(C)c(OS(=O)(=O)c3cccc4c(N(C)C)cccc34)ccc12`, the growth at 0.1 µM (A549 [1]) was 95%, the growth at 10 µM (NCI-H460) was -3% and the growth at 10 µM (MDA-MB-435) was -1%. It also gave a growth at 0.001 µM (MOLT-4) of 103%, a GI50 (A549 [2]) of 4.98 µM and a TGI (A549 [2]) of over 100 µM. The CC50 (A549 [2]; [20]) was over 100 µM, the growth at 0.01 µM (ACHN) was 102% and the growth at 0.001 µM (SN12C [3]) was 96%. The growth at 0.001 µM (NCI-H322M [4]) was 98%, the growth at 0.001 µM (CCRF-CEM [5]) was 99% and the GI50 (RXF 393) was 2.44 µM. The TGI (RXF 393) was 5.95 µM, the CC50 (RXF 393; [20]) was over 100 µM and the growth at 0.1 µM (SK-MEL-5) was 91%. The growth at 10 µM (EKVX) was 16%, the growth at 10 µM (CAKI-1) was 26% and the growth at 1 µM (HT-29) was 13%. It also gave a growth at 0.001 µM (NCI-H226 [6]) of 91%, a growth at 1 µM (NCI-H322M [7]) of 52% and a growth at 0.01 µM (MCF7) of 86%. The GI50 (T47D) was 3.06 µM, the TGI (T47D) was over 100 µM and the CC50 (T47D; [20]) was over 100 µM. The growth at 0.01 µM (HCT-15) was 92%, the Activity [8] was “Active” and the growth at 0.1 µM (SF-268 [9]) was 96%. For the same molecule, the growth at 0.1 µM (IGROV-1) was 98%, the growth at 10 µM (SF-295) was 1% and the growth at 10 µM (HOP-92 [10]) was -1%. The growth at 0.001 µM (HL-60(TB)) was 88%, the growth at 1 µM (NCI-H226 [11]) was 51% and the growth at 0.01 µM (DU-145) was 107%. The growth at 0.001 µM (HOP-92 [12]) was 101%, the GI50 (CCRF-CEM [13]) was 2.88 µM and the TGI (CCRF-CEM [13]) was over 100 µM. The CC50 (CCRF-CEM [13]; [20]) was over 100 µM, the growth at 0.01 µM (SF-268 [14]) was 111% and the growth at 0.001 µM (Malme-3M) was 93%. For the same molecule, the growth at 0.1 µM (LOX IMVI) was 91%, the growth at 1 µM (SN12C [15]) was 51% and the growth at 0.001 µM (COLO 205) was 104%. The Activity (PC-3 [16]) was “Active”, the CC50 (SF-539) was over 100 µM and the GI50 (PC-3 [17]) was 1.5 µM. It also gave a growth at 0.1 µM (A498 [18]) of 59%, a growth at 0.001 µM (U-251) of 100% and a growth at 0.1 µM (UACC-62) of 75%. It also gave a GI50 (A498 [19]) of 22.4 µM, a TGI (A498 [19]) of 60.2 µM and a CC50 (A498 [19]; [20]) of over 100 µM. It also gave a growth at 0.001 µM (OVCAR-4) of 94%.
